In ChEMBL document CHEMBL2216753, “Novel 1,4-benzoxazine and 1,4-benzodioxine inhibitors of angiogenesis” (Eur J Med Chem, 2012):
Blank lines part the entries; values can stand above or below the compound they belong to. Activity calls are given as the source filed them. No cut-off for these calls is given here.

Assays:
HeLa [1] = assay: Cytotoxicity against human HeLa cells at 100 uM after 3 days by coulter counter method; assay type: cell-based; conditions: 72 h
Outline: (§1)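 Cells seeded at 10,000 cells per cm2; after 16 h, fresh medium with test compound added. Cells trypsinized and counted with a Coulter counter on day 4 (BAEC, HeLa, MCF-7) or day 7 (HMEC-1). Cytotoxicity (cell death) was judged after 3 days in culture. HMEC-1 grown in EGM-2 with supplements and growth factors.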

Gallus gallus [2] = species on record: Gallus gallus; assay: Antiangiogenic activity in chicken embryo chorioallantoic membrane model assessed as destruction of vessels with bleeding at 20 nmol/disc after 3 days; assay type: functional, tissue-based
HMEC-1 [3] = assay: Antiangiogenic activity in human HMEC1 cells assessed as inhibition of tube formation at 30 uM after 4 to 6 hrs by matrigel assay; assay type: functional, cell-based
Outline: (§2)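 HMEC-1 (60,000 cells) seeded on matrigel (10 mg/mL) after 30 min gelling at 37 °C, in DMEM containing test compound; after 4–6 h cells photographed and tubes scored 0 (none) to 3 (maximal, like untreated control). Mean ± SD of 2–4 independent experiments; Student t test, p < 0.05 significant.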

MAEC [4] = assay: Antimigratory activity against mouse MAEC cell migration after 5 hrs by wound closure assay; assay type: functional, cell-based
Outline: (§3)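 Confluent MAEC monolayers wounded with a 1.0-mm wide micropipette tip, then incubated in fresh medium with test compound. Wounds photographed after 5 h and width calculated from digital images. Mean ± SD of 2–4 independent experiments; Student t test, p < 0.05 significant.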

Gallus gallus [5] = species on record: Gallus gallus; assay: Antiangiogenic activity in chicken embryo chorioallantoic membrane model at 250 nmol/disc after 3 days; assay type: functional, tissue-based
[6] = Antimigratory activity against mouse MAEC cell migration at 3 uM after 5 hrs by wound closure assay; assay type: functional; outline: as §3
[7] = Cytotoxicity against bovine BAEC cells at 30 uM after 3 days by coulter counter method; assay type: cell-based, Bos taurus; conditions: cattle, 72 h; outline: as §1
HMEC-1 [8] = assay: Antiangiogenic activity in human HMEC1 cells assessed as inhibition of tube formation at 10 uM after 4 to 6 hrs by matrigel assay; assay type: functional, cell-based; outline: as §2
MCF7 [9] = assay: Cytotoxicity against human MCF7 cells at 100 uM after 3 days by coulter counter method; assay type: cell-based; conditions: mcf7, 72 h; outline: as §1
MAEC [10] = assay: (§4) Antimigratory activity against mouse MAEC cell migration at 30 uM after 5 hrs by wound closure assay; assay type: functional; outline: as §3
MCF7 [11] = assay: Antiproliferative activity against human MCF7 cells after 4 days by coulter counter method; assay type: functional, cell-based; conditions: MCF7, 96 h
[12] = Antiproliferative activity against bovine BAEC cells after 4 days by coulter counter method; assay type: functional, cell-based; conditions: Bos taurus, 96 h
[13] = Antimigratory activity against mouse MAEC cell migration at 10 uM after 5 hrs by wound closure assay; assay type: functional; outline: as §3
[14] = Antiproliferative activity against human HMEC1 cells after 7 days by coulter counter method; assay type: functional, cell-based; conditions: HMEC-1, 168 h
[15] = Cytotoxicity against human HMEC1 cells at 100 uM after 3 days by coulter counter method; assay type: cell-based; conditions: hmec-1, 72 h; outline: as §1
HeLa [16] = assay: Antiproliferative activity against human HeLa cells after 4 days by coulter counter method; assay type: functional, cell-based; conditions: 96 h
[17] = Cytotoxicity against bovine BAEC cells at 100 uM after 3 days by coulter counter method; assay type: cell-based, Bos taurus; conditions: cattle, 72 h; outline: as §1
[18] = Cytotoxicity against human HMEC1 cells at 30 uM after 3 days by coulter counter method; assay type: cell-based; conditions: hmec-1, 72 h; outline: as §1
Gallus gallus [19] = species on record: Gallus gallus; assay: Antiangiogenic activity in chicken embryo chorioallantoic membrane model assessed as degradation of immature existing blood vessels at 40 to 250 nmol/disc after 3 days; assay type: functional, tissue-based
MCF7 [20] = assay: Cytotoxicity against human MCF7 cells at 30 uM after 3 days by coulter counter method; assay type: cell-based; conditions: mcf7, 72 h; outline: as §1
HeLa [21] = assay: Cytotoxicity against human HeLa cells at 30 uM after 3 days by coulter counter method; assay type: cell-based; conditions: 72 h; outline: as §1
HMEC-1 [22] = assay: Antiangiogenic activity in human HMEC1 cells assessed as inhibition of tube formation after 4 to 6 hrs by matrigel assay; assay type: functional, cell-based; outline: as §2
Gallus gallus [23] = species on record: Gallus gallus; assay: Antiangiogenic activity in chicken embryo chorioallantoic membrane model assessed as inhibition of chorioallantoic membrane vascularization at 100 to 250 nmol/disc after 3 days; assay type: functional, tissue-based
Gallus gallus [24] = species on record: Gallus gallus; assay: Antiangiogenic activity in chicken embryo chorioallantoic membrane model assessed as inhibition of pre-existing mature vessel at 100 to 250 nmol/disc after 3 days; assay type: functional, tissue-based
[25] = as §4; assay type: functional; outline: as §3
Prothrombin = Prothrombin (Homo sapiens, UniProt P00734); assay: Inhibition of thrombin

SMILES: CCOC(=O)CN(Cc1cc(F)cc(F)c1)c1ccc2c(c1)N(C)CC(C)(COc1ccc(C(=N)N)cc1)O2 (configuration not stated)
Activity (HeLa [1]): Toxic
Activity (Gallus gallus [2]): Active
inhibition (HMEC-1 [3]): Active
inhibition (MAEC [4]): Dose-dependent effect
inhibition (Gallus gallus [5]): Active
inhibition at 3 µM [6]: > 40%
Activity [7]: Toxic
inhibition (HMEC-1 [8]): inactive
Activity (MCF7 [9]): Toxic
inhibition (MAEC [10]): Active
IC50 (MCF7 [11]): 4.5 µM
IC50 [12]: 4 µM
inhibition at 10 µM [13]: 50%
IC50 [14]: 6.7 µM
Activity [15]: Toxic
IC50 (HeLa [16]): 4.5 µM
Activity [17]: Toxic
Activity [18]: Toxic
Activity (Gallus gallus [19]): Active
Activity (MCF7 [20]): Toxic
Activity (HeLa [21]): Toxic

Ki (Prothrombin): 178 nM
SMILES: CCOC(=O)C(=O)N(Cc1ccccc1)c1ccc2c(c1)OC(COc1ccc(C(=N)N)cc1)CO2 (configuration not stated)
Activity (HeLa [1]): Non-toxic
inhibition (HMEC-1 [22]): Dose-dependent effect
inhibition (Gallus gallus [23]): Active
Activity (Gallus gallus [24]): inactive
inhibition (MAEC [4]): Dose-dependent effect
inhibition (Gallus gallus [5]): Active
Activity (MCF7 [9]): Non-toxic
inhibition at 30 µM [25]: > 80%
IC50 (MCF7 [11]): 8.7 µM
IC50 [12]: 8.5 µM
inhibition at 10 µM [13]: > 40%
IC50 [14]: 22 µM
Activity [15]: Non-toxic
IC50 (HeLa [16]): 8 µM
Activity [17]: Non-toxic
